Values after ≈ are worked out from the molar mass of the structure shown. Active and inactive are the calls of the source. No cut-off for these calls is given here.
How the values were obtained:
[1] = tested on: Staphylococcus aureus; experiment: Antibacterial activity against Staphylococcus aureus after 18 hrs by microdilution assay; type: functional
In short: (§1)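 Broth microdilution in Mueller-Hinton broth, with cells at a set final CFU/mL density. Compounds dissolved in DMSO. Incubation at 37 °C for 18 h under aerobic conditions. Blank controls received a limited amount of DMSO under the same conditions. Read-out is MIC.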

[2] = tested on: Micrococcus luteus; experiment: Antibacterial activity against Micrococcus luteus after 18 hrs by microdilution assay; type: functional; in short: as §1
[3] = tested on: HL-60; experiment: Cytotoxicity against human HL60 cells after 48 hr by MTT assay; type: functional, cell-based
[4] = tested on: SGC-7901; experiment: Cytotoxicity against human SGC7901 cells after 48 hr by MTT assay; type: functional, cell-based
[5] = tested on: MKN-28; experiment: Cytotoxicity against human MKN28 cells after 48 hr by MTT assay; type: functional, cell-based
[6] = biological target: T1, DNA topoisomerase 1 (Mus musculus, UniProt Q04750); experiment: Inhibition of topoisomerase 1 extracted from mouse EAC cells assessed as inhibition of Escherichia coli pBR322 relaxation; type: cell-free, Ehrlich
T1 sequence (Q04750 whole entry): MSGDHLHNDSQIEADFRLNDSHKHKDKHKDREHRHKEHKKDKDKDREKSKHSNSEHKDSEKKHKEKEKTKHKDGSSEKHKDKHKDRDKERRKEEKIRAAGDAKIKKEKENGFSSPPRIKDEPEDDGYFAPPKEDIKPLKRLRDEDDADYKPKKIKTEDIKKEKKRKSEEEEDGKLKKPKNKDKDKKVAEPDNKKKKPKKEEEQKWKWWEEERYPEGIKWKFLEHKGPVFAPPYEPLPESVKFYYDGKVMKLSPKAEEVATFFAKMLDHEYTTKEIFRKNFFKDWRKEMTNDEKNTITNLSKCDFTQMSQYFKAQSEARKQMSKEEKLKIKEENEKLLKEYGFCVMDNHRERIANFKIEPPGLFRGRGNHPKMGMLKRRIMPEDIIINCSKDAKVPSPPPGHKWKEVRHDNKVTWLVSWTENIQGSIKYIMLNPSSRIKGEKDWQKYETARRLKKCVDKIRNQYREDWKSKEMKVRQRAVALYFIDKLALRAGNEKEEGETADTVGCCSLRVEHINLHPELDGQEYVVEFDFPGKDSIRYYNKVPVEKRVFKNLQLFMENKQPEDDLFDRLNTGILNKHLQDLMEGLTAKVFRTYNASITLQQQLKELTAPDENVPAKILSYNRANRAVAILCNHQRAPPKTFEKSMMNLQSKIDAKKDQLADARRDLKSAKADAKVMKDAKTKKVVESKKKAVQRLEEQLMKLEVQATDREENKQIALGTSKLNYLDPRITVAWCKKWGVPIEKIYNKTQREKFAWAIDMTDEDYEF

| Compound | Activity [3] | Activity [4] | Activity [5] | also measured |
| --- | --- | --- | --- | --- |
| CC(C)C1=CC(=O)C([C@@]2(C)CCCC(C)(C)[C@@H]2CC=O)=CC1=O |  |  |  | MIC [1]: 20 µM (≈ 6.33 µg/mL); MIC [2]: 15 µM (≈ 4.75 µg/mL) |
| Cc1ccc2cc(C(C)C)c(O)c3c2c1C(=O)OC3=O | inactive | inactive | inactive |  |
| Cc1ccc2c(c1CCCC(C)(C)O)C(=O)C(=O)C(C(C)C)=C2 |  |  |  | IC50 [6]: 800 nM |
| Cc1ccc2c(c1CCC(=O)C(C)(C)O)C(=O)C(=O)C(C(C)C)=C2 |  |  |  | IC50 ([3]; HL-60, 48 h): 4600 nM; IC50 ([4]; SGC-7901, 48 h): 200 nM; IC50 ([5]; MKN-28, 48 h): 300 nM |
| C=C(C)C1CCc2c(C)ccc3c2[C@]1(O)C(=O)C(C(C)C)=C3 (some centres not stated) | inactive | inactive | inactive |  |

— ChEMBL document CHEMBL1150115, “Bioactive abietane and seco-abietane diterpenoids from Salvia prionitis” (J Nat Prod, 2002)
